Among the data in ChEMBL document CHEMBL4513216, “Probing the Open Global Health Chemical Diversity Library for Multistage-Active Starting Points for Next-Generation Antimalarials” (ACS Infect Dis, 2020) are cytotoxicity values, retold here.

A short description of the data set: Toxicity liver stage against HepG2, at 10uM. Also on record: test concentration 10 uM, cell line HepG2-A16-CD81EGFP. Particulars: human, HepG2-A16-CD81EGFP cells; read-out: INHIBITION
The format is cell-based. The method, boiled down:
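Uninfected HepG2-A16-CD81EGFP cells, 3 × 10^3 per well, 1536-well, plated on prespotted compound at 10 μM final, parasite-free screening media added to match infected plates; puromycin 10 μM positive, DMSO 0.5% negative; run in parallel with 48 h PbLuc assay at 37 °C, 5% CO2; viability by CellTiter-Glo luminescence, normalized to controls.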

Consider `CC1CN(C)CCN1CC(=O)NCCOc1cccc(F)c1` (stereo unspecified), for which the cytotoxicity at 10 µM was -11.7%.

For `Cc1nc(CCNC(=O)c2cc(C(C)C)nn2C)sc1C`, the cytotoxicity at 10 µM was determined as 22.4%.

As to `Cc1nn(C)c(C)c1C1CCCN1Cc1nc(-c2ccco2)oc1C` (stereo unspecified), the cytotoxicity at 10 µM was -4.27%.

Take `N#Cc1ccc(Nc2nc3c(s2)C(=O)CN(CC2CC2)C3)cc1`: the cytotoxicity at 10 µM is -5.28%.

`Cc1ccc(N2CCc3ncnc(C)c3CC2)nn1`: the cytotoxicity at 10 µM was -93.6%.

`O=C(O)c1ccc(CN2CCCC(Cc3ccn[nH]3)C2)cc1` (stereo unspecified): the cytotoxicity at 10 µM was -6.08%.

With `COc1ccc(CCCN(C)C(=O)c2cc(Cl)c[nH]2)cc1OC`, the cytotoxicity at 10 µM is -1.24%.

Take `CC(C)(C)c1nnc(CN2CCCC(c3cc(C(N)=O)[nH]n3)C2)o1` (stereo unspecified): the cytotoxicity at 10 µM was -7.89%.

On to `NC(=O)CC1CCCCN1C(=O)c1ccc2cc[nH]c2c1` (stereo unspecified), for which the cytotoxicity at 10 µM is -4.02%.

Consider `Cn1ncc2c(N3CCCC(C)(O)C3)nc(-c3cccnc3)nc21` (stereo unspecified), for which the cytotoxicity at 10 µM was 9.98%.

For `COc1cccc(Cn2cc(C3=CCN(CCO)CC3)cn2)c1`, the cytotoxicity at 10 µM is -10.2%.

Take `Cc1cccc2ncnc(N3CCOC(C)C3)c12` (stereo unspecified): the cytotoxicity at 10 µM came to 0.00648%.

On to `Cc1nn(C(C)C)c2cn(CC(=O)NC3CCSCC3)nc12`, for which the cytotoxicity at 10 µM was -2.72%.

In the case of `O=C(CCNc1ncccn1)N1CCC(Nc2cccnn2)CC1`, the cytotoxicity at 10 µM was -12.9%.

Regarding `CC(C)NC(=O)NC[C@H]1C[C@@H]2CCN1C[C@@H]2CN(C)c1ccccc1`, the cytotoxicity at 10 µM turned out to be 1.95%.

As to `COCC(=O)N1CCN(c2ncnc3cccc(F)c23)CC1`, the cytotoxicity at 10 µM came to 6.37%.

For `CN1CCN(C(=O)Cc2cccc(F)c2)Cc2cccnc21`, the cytotoxicity at 10 µM is -6.17%.

As to `N#CCCN(Cc1ccccn1)C(=O)Nc1cccc(F)c1`, the cytotoxicity at 10 µM was 3.43%.

Consider `CS(=O)(=O)c1cncnc1C1CCCN(C(=O)Nc2ccc(F)cc2)C1` (stereo unspecified), for which the cytotoxicity at 10 µM was -1.86%.

On to `Cc1nc(C2CCCN2C(=O)CC2CCCC2)ncc1C(N)=O` (stereo unspecified), for which the cytotoxicity at 10 µM is -21.7%.

Turning to `CN1CCCC1c1nnc2n1CCN(S(=O)(=O)c1ccccc1Cl)CC2` (stereo unspecified), the cytotoxicity at 10 µM was determined as 4.94%.

On to `CCCc1cc(C(=O)N(C)Cc2cnc3ccccc3n2)n(C)n1`, for which the cytotoxicity at 10 µM was -19.3%.

As for `COc1cccc(CN2C[C@@H]3COC[C@]3(COc3cccnc3)C2)c1`, the cytotoxicity at 10 µM is -64.7%.

With `CN(C)C(=O)N1CCn2nc(CNC(=O)CCC(F)(F)F)cc2C1`, the cytotoxicity at 10 µM was 5.6%.

Take `CCc1ccsc1C(=O)N1CCN(CC(C)O)CC1` (stereo unspecified): the cytotoxicity at 10 µM was -33.1%.

On to `Cn1ccnc1N1CCN(C(=O)Cc2ccc(Cl)cc2)CC1`, for which the cytotoxicity at 10 µM came out at 5.73%.

On to `Oc1cc(CCC2CCCCN2)cc(-c2ccncc2)c1` (stereo unspecified), for which the cytotoxicity at 10 µM was -12.7%.

On to `O=C1NCCN1C1CCN(Cc2nc(-c3ccc(F)cc3)no2)CC1`, for which the cytotoxicity at 10 µM was found to be 44.1%.

As to `O=C1COc2ccc(S(=O)(=O)NCC3CCCO3)c3c2N1CCC3` (stereo unspecified), the cytotoxicity at 10 µM is -4.2%.

Take `Cc1noc(C)c1CNC(=O)N1CCC(CO)CC1`: the cytotoxicity at 10 µM is -8.08%.

Take `Cc1ccsc1CN(Cc1ccccn1)CC(C)C`: the cytotoxicity at 10 µM is -13.4%.

Regarding `CCc1cc(CNC(=O)N2CCN(c3nc(C)c(C)s3)CC2)on1`, the cytotoxicity at 10 µM is -11.6%.

Take `O=C(c1ccncc1)N1CCCC2(CCN(c3cccnc3)C2=O)C1` (stereo unspecified): the cytotoxicity at 10 µM is -131%.

On to `Cc1n[nH]c(C)c1CN1CC[C@@H]2[C@@H](CCC(=O)N2CCc2c[nH]cn2)C1`, for which the cytotoxicity at 10 µM is -3%.

`CC(C)(C)n1ncc2c1NC(=O)CSC2c1ccc2c(c1)OCO2` (stereo unspecified): the cytotoxicity at 10 µM was found to be 0.148%.

As to `CNC(=O)c1ccc(C2CN(C(=O)c3coc(C)n3)CCO2)nc1` (stereo unspecified), the cytotoxicity at 10 µM was -7.69%.

With `N#CCC(=O)NCc1nnc2n1CCN(Cc1cccs1)C2`, the cytotoxicity at 10 µM was -136%.

With `CCn1nc(C)c(S(=O)(=O)Nc2ccccc2C(=O)OC)c1C`, the cytotoxicity at 10 µM is -0.678%.

`NC(=O)c1cc(-c2cccc(C(=O)O)c2)cs1`: the cytotoxicity at 10 µM came out at 2.77%.

Consider `CC(Cc1cn(CCc2nnn[nH]2)nn1)c1ccccc1` (stereo unspecified), for which the cytotoxicity at 10 µM was determined as 3.78%.

Take `CCOc1ncccc1NC(=O)N1CCCC1c1cc(C)no1` (stereo unspecified): the cytotoxicity at 10 µM is 0.87%.

As to `CNc1oc(-c2ccc(OC)c(S(=O)(=O)N(C)C)c2)nc1C#N`, the cytotoxicity at 10 µM stood at 1.71%.

As to `Cc1ccc(CN2CC[C@H](c3nc4cccc(C(N)=O)c4[nH]3)C2)cc1`, the cytotoxicity at 10 µM turned out to be 35.1%.

Take `CS(=O)(=O)Cc1nc(CN2CCCc3sccc3C2)cs1`: the cytotoxicity at 10 µM was determined as 7.28%.

As to `CC(C)CC(=O)N1CCc2nc(N3CCOCC3)nc(NC(C)C)c2C1`, the cytotoxicity at 10 µM amounted to 2.86%.

Turning to `OCCn1cc(CN2CCN(CCOc3cccc(F)c3)CC2)cn1`, the cytotoxicity at 10 µM was -10.9%.

Turning to `Cn1ncc(C(=O)OCC2CC(=O)N(c3ccccc3)C2)c1C(F)F` (stereo unspecified), the cytotoxicity at 10 µM was determined as 1.93%.

In the case of `Cc1cc(C(=O)N2CCc3nnc(N)cc3C2)c(C)n1-c1ccccc1`, the cytotoxicity at 10 µM amounted to 0.591%.

On to `CCc1nnc(C(C)N2CCN(CCC(C)(C)C)CC2)o1` (stereo unspecified), for which the cytotoxicity at 10 µM came out at 6.61%.

Consider `CCC(=O)Nc1nnc(CCOc2cccc(OC)c2)s1`, for which the cytotoxicity at 10 µM turned out to be 5.73%.

Take `CCOC(=O)C1CSCCN1C(=O)c1ccc(-n2nc(C)cc2C)cc1` (stereo unspecified): the cytotoxicity at 10 µM is -4.92%.

`CCCc1ncc(CNC2(c3ccc(Cl)cc3)CCC2)cn1`: the cytotoxicity at 10 µM is -9.48%.

Consider `COCCN1CC[C@@H]2OC[C@H](C(=O)NCc3cccs3)C[C@@H]2C1`, for which the cytotoxicity at 10 µM is 2.7%.

Consider `O=C(c1cc2ccccc2c(=O)[nH]1)N1CCN(CCO)CC1`, for which the cytotoxicity at 10 µM worked out at 4.96%.

Consider `COC(C)(C)C(=O)N[C@H]1CN(c2nccnc2N(C)C)C[C@@H]1C(C)C`, for which the cytotoxicity at 10 µM is 4.24%.

On to `COc1ccc(CNC(=O)CNc2ccccc2OC)cc1`, for which the cytotoxicity at 10 µM was -2.25%.

`CC(C)C(NC(=O)NCCNc1ccccn1)c1cccs1` (stereo unspecified): the cytotoxicity at 10 µM was -8.13%.

Take `CC(=O)N1CCC2(CCN(C(=O)c3ccc(Cl)c(C(F)(F)F)c3)CC2)C1`: the cytotoxicity at 10 µM was -4.48%.

With `Cc1cnn(CCNCC(=O)Nc2ccc(Br)cn2)c1`, the cytotoxicity at 10 µM turned out to be 1.9%.

With `CC(NC(=O)CCc1cccs1)c1nnc2n1CCCCC2` (stereo unspecified), the cytotoxicity at 10 µM is -7.59%.

As to `Cc1ccc(CNCC2Cn3nnc(-c4cnn(C)c4)c3CO2)o1` (stereo unspecified), the cytotoxicity at 10 µM is 2.42%.

With `COC(=O)CC(NC(=O)c1cccc(N2CCCC2=O)c1)c1cccs1` (stereo unspecified), the cytotoxicity at 10 µM is -51.4%.

Turning to `COCc1nc(NC(C)Cc2cc(C)n[nH]2)c2cnn(C)c2n1` (stereo unspecified), the cytotoxicity at 10 µM is -10%.

On to `Cc1nc2c(c(NC(C)C)n1)CCN(C1CCOCC1)CC2`, for which the cytotoxicity at 10 µM amounted to 9.26%.

Turning to `N#Cc1ccc(CN2CCc3sccc3C2)c(F)c1`, the cytotoxicity at 10 µM was -5.13%.

`COc1cccc(-c2noc(C3CCN(Cc4cccs4)C3)n2)c1` (stereo unspecified): the cytotoxicity at 10 µM was -0.192%.

For `CC(C)[C@@H]1CN(C(=O)CN(C)Cc2ccccc2)C[C@H]1C(=O)O`, the cytotoxicity at 10 µM was -3.99%.

For the molecule `Cc1nc(C)c(CC(=O)N2CCCN(CC3CC3)C(C(C)C)C2)c(=O)[nH]1` (stereo unspecified), the cytotoxicity at 10 µM was -153%.

Regarding `Cc1c(F)cccc1S(=O)(=O)N(C)CC(C)O` (stereo unspecified), the cytotoxicity at 10 µM turned out to be 4.98%.

For the molecule `CC(C)OC(=O)CNC(=O)Nc1ccc(-c2nc(C(C)C)no2)cc1`, the cytotoxicity at 10 µM is -5.81%.

`Cc1cc(CN2CC[C@H]3[C@H]2CCN3C)oc1C`: the cytotoxicity at 10 µM is -0.655%.
